# Bioassay records (PubChem BioAssay)
# Only some compounds are listed: those with a hit (about 5.9% of all), similar ones and a draw of the others.
# IDH1 R132H inh – inhibitors of IDH1 R132H reductase, primary screen, biochemical, plate reader, single point; inhibition, % at 10 µM; diaphorase/resazurin fluorescence, 60 min; AID 624101, 2012; Isocitrate dehydrogenase [NADP] cytoplasmic (Homo sapiens), O75874; 0.18% of 70,000 active; in the data active = inhibition above about 34%; inconclusive = no clear call, values can overlap the other calls; inactive = below about 11%;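 note: 0% = DMSO and 100% = no enzyme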
# Target sequence (O75874 whole entry R132H): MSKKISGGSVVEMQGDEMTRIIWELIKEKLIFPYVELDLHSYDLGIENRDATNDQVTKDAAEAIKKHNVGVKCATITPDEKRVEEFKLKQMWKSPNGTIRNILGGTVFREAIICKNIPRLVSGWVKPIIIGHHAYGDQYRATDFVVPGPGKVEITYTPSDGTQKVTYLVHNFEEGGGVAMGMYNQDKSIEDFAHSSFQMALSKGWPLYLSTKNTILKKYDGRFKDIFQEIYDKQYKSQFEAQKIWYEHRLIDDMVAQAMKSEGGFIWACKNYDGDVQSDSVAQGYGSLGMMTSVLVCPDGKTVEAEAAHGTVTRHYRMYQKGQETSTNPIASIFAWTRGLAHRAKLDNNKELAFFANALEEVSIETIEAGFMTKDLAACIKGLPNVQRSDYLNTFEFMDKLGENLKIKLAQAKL
# GASC1 inh – inhibitors of GASC-1 (KDM4C) histone demethylase, primary screen, biochemical, single concentration HTS; Lysine-specific demethylase 4C (Homo sapiens), Q9H3R0; 0.15% of 96,000 active; GST-KDM4C 2-372, H3K9me3 peptide, LANCE TR-FRET; inhibition, % at 12.5 µM;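 active = mean replicate inhibition above about 25%, with at least 55% of replicates also reaching it, limit read from the data, passing the limit was not always enough; inconclusive = only one of those two conditions met; inactive = neither condition met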
#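 Assay system: GST-GASC-1 enzyme fragment 2-372 | Amount: 10 nM enzyme | Medium: HEPES buffer, pH 7.5, plus ascorbate | Reagent: H3K9me3 peptide substrate, Fe(II), 2-oxoglutarate | Doses: Single-point compound screen | Incubation: 30 min demethylation and 1 h detection at room temperature | Measured by: LANCE TR-FRET, excitation 340 nm, emissions 618 and 671 nm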
# Pf Dd2 growth – P. falciparum Dd2 growth inhibitors, primary screen, SYBR Green fluorescence, single dose replicates; 72 h; hits give low values; activity change, % at 10 µM; 2.3% of 94,000 active; in the data active = activity change below about -80%; inconclusive = no clear call, values can overlap the other calls
# Tcruzi prolif – T. cruzi intracellular proliferation inhibitors, primary screen, cell-based, beta-gal Tulahuen parasites, NIH3T3 host, luminescence. T. cruzi beta-gal in NIH3T3, GalScreen luminescence, 90 h. inhibition, % at 8.34 µM. 5.9% of 77,000 active. AID 624255, 2012;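 active = mean inhibition above about 93%, with at least 55% of replicates each passing it, limit read from the data, passing the limit was not always enough; inconclusive = only one of those two conditions holds; inactive = neither condition holds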
# An asterisk follows results filed as active; ? = inconclusive; / = no result given; ! = a repeat was not active.
SMILES,IDH1 R132H inh,GASC1 inh,Pf Dd2 growth,Tcruzi prolif
C[C@@H]1CCCCO[C@@H](CN(C)Cc2ccccc2)[C@H](C)CN([C@@H](C)CO)C(=O)c2cc(NS(=O)(=O)c3ccc(F)cc3)ccc2O1,/,0,-40,22
CC(C)NC(=O)N(C)C[C@@H]1Oc2c(NS(=O)(=O)c3ccccc3)cccc2C(=O)N([C@@H](C)CO)C[C@@H]1C,/,0,6,13
C[C@@H]1CN([C@H](C)CO)C(=O)c2cc(NC(=O)Nc3ccc(C(F)(F)F)cc3)ccc2O[C@@H](C)CCCCO[C@H]1CN(C)Cc1ccc(C(F)(F)F)cc1,1,-2,?,84
C[C@@H]1CN([C@@H](C)CO)C(=O)c2cccc(NC(=O)CCCCCC(=O)Nc3ccccc3N)c2O[C@@H]1CN(C)Cc1ccc(Cl)c(Cl)c1,/,-2,-93*,92
C[C@@H]1CN([C@H](C)CO)C(=O)c2cccc(NC(=O)CCCCCC(=O)Nc3ccccc3N)c2O[C@@H]1CN(C)Cc1ccc(Cl)c(Cl)c1,/,1,-91*,/
C[C@H](CO)N1C[C@H](C)[C@H](CN(C)Cc2ccc(Oc3ccccc3)cc2)Oc2ccc(N(C)C)cc2CC1=O,/,0,-25,65
C[C@@H]1CN([C@@H](C)CO)C(=O)c2cccc(NC(=O)c3cnccn3)c2O[C@@H]1CN(C)Cc1ccc(-c2ccccc2)cc1,/,1,-87*,36
C[C@@H]1CN([C@H](C)CO)C(=O)c2cccc(NC(=O)c3cnccn3)c2O[C@H]1CN(C)Cc1ccc(C(=O)Nc2ccccc2N)cc1,/,0,-91*,/
C[C@@H]1CN([C@H](C)CO)S(=O)(=O)c2ccc(C3=CCCC3)cc2O[C@H]1CN(C)Cc1cccc(C(=O)O)c1,17,-1,-32,45
N#Cc1ccc(-c2ccc(C3[C@@H]4CN(C(=O)C5CC5)C[C@H]3N4)cc2)cc1 (some centres not stated),/,-2,-88*!,/
C[C@@H]1CN([C@@H](C)CO)C(=O)Cc2cc(NC(=O)Nc3ccccc3)ccc2O[C@H]1CN(C)CC1CC1,-2,/,-87*,-21
CC=Cc1ccc2n(c1=O)C[C@@H]1[C@@H](CO)[C@H](C(=O)N3CCc4ccccc4C3)N(C(=O)CC)[C@H]21 (mixture of isomers),/,3,9,15
C[C@H]1CN([C@@H](C)CO)C(=O)c2cc(NC(=O)Cc3cn(C)c4ccccc34)ccc2O[C@H]1CN(C)S(=O)(=O)c1ccccc1,-40,/,-91*,80
C[C@@H]1CCCCO[C@H](CN(C)S(=O)(=O)c2ccc(Cl)cc2)[C@@H](C)CN([C@@H](C)CO)C(=O)c2cc(NS(C)(=O)=O)ccc2O1,1,-2,-49,2
CC(C)CC#Cc1ccc([C@@H]2[C@@H](CO)N3CCCCN(S(=O)(=O)Cc4ccccc4)C[C@@H]23)cc1,/,1,-83*,80
O=C(C1CCC1)N1CC[C@@H]2[C@@H](CO)Nc3ccc(-c4cccc(F)c4)cc3[C@@H]21,/,1,27,75
CO[C@@H]1CN(C)C(=O)c2cc(NC(=O)Nc3c(C)noc3C)ccc2OC[C@H](C)NC[C@@H]1C,0,1,17,-5
COc1ccc(S(=O)(=O)N(C)C[C@@H]2Oc3c(NC(=O)Nc4ccccc4)cccc3C(=O)N([C@@H](C)CO)C[C@H]2C)cc1,/,-2,/,/
Cc1cccc(-c2ccc([C@@H]3[C@@H]4CN(C(=O)CN(C)C)C[C@H]3N4)cc2)c1,/,-3,-85*,/
C[C@H](CO)N1C[C@H](C)[C@H](CN(C)Cc2ccc(C(F)(F)F)cc2)OCc2ccccc2-c2c(n(C)c3ccccc23)C1=O,/,-2,-83*,/
C[C@@H]1CN([C@@H](C)CO)C(=O)c2cccc(NC(=O)C3CCCCC3)c2O[C@@H]1CN(C)Cc1ccc(C(=O)Nc2ccccc2N)cc1,/,0,-85*,57
COc1ccc(-c2ccc(C3[C@@H]4CN(S(=O)(=O)c5cccc(C)c5)C[C@H]3N4)cc2)cc1 (some centres not stated),/,-2,-86*!,/
COc1ccc(C#Cc2ccc3c(c2)[C@H]2[C@H](CCN2C(=O)C2CCCCC2)[C@@H](CO)N3)cc1,/,0,-55,84
C[C@H](CO)N1C[C@H](C)[C@@H](CN(C)C(=O)Nc2cccc(Cl)c2Cl)OCc2ccccc2-c2ccccc2C1=O,/,-3,-84*,/
CC(C)CC#Cc1ccc([C@H]2[C@H](CO)N3CCCCN(C(=O)c4ccc5c(c4)OCO5)C[C@@H]23)cc1,/,-1,-29,84
SMILES,IDH1 R132H inh,GASC1 inh,Pf Dd2 growth,Tcruzi prolif
C[C@H](CO)N1C[C@H](C)[C@@H](CN(C)C(=O)Nc2ccccc2)Oc2ccc(NC(=O)Nc3ccc(C(F)(F)F)cc3)cc2CC1=O,2,-1,-85*,28
COc1ccc(S(=O)(=O)N(C)C[C@@H]2OCCCC[C@@H](C)Oc3ccc(NS(=O)(=O)c4ccc(C)cc4)cc3C(=O)N([C@@H](C)CO)C[C@H]2C)cc1,/,0,-43,102*
COc1cccc(S(=O)(=O)N(C)C[C@@H]2Oc3cc(C#CCC(C)C)ccc3S(=O)(=O)N([C@H](C)CO)C[C@H]2C)c1,0,4,?,61
O=C(OCC1OC(Oc2ccc(O)cc2COC(=O)C2(O)C(O)CCC(=O)C2O)C(O)C(O)C1O)c1ccccc1 (configuration not stated),36*,/,/,/
Cc1ccc(S(=O)(=O)Nc2ccc3c(c2)C(=O)N([C@@H](C)CO)C[C@H](C)[C@@H](CN(C)C(=O)Nc2ccc(C(F)(F)F)cc2)OCCCC[C@H](C)O3)cc1,7,-1,-82*,94
COc1ccc(CN(C)C[C@@H]2OCCCC[C@H](C)Oc3ccc(NC(=O)Nc4ccc(C(F)(F)F)cc4)cc3C(=O)N([C@@H](C)CO)C[C@@H]2C)cc1,/,/,-87*,96
COc1ccccc1NC(=O)N(C)C[C@@H]1OCc2ccccc2-c2ccccc2C(=O)N([C@@H](C)CO)C[C@H]1C,/,3,-86*,44
COc1ccc(C#Cc2ccc3c(c2)[C@@H]2[C@@H](CCN2C(=O)C2CCCC2)[C@H](CO)N3)cc1,/,3,-84*,/
CO[C@@H]1CN(C)C(=O)c2cc(NC(=O)c3cccc(F)c3)ccc2OC[C@H](C)N(C(C)=O)C[C@H]1C,98*,65*,/,44
C[C@H]1CN([C@@H](C)CO)S(=O)(=O)c2ccc(Br)cc2O[C@H]1CN(C)C,-1,2,-1,28
Cc1noc(C)c1NC(=O)Nc1ccc2c(c1)C(=O)N([C@H](C)CO)C[C@@H](C)[C@H](CN(C)Cc1ccc(Cl)c(Cl)c1)OCCCC[C@H](C)O2,/,0,-86*,76
C[C@@H]1CN([C@@H](C)CO)C(=O)c2cccc(NC(=O)c3ccncc3)c2O[C@@H]1CN(C)Cc1ccccc1,/,0,3,45
